# Results taken from paper PMC5115981 (Cancer chemotherapy and pharmacology, 2016).
# Experiments:
# [1] = Mouse liver microsome incubation for glucuronide metabolism; format: in vitro ADME; conditions: mouse liver microsomes 0.25 mg/mL, alamethicin, UDPGA
# Summary of the method: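 Glucuronidation incubation used microsomes from female heterozygous Foxn1nu/Foxn1+ mouse liver. Mix: 0.1 M phosphate (pH 7.4), 0.25 mg/mL microsomal protein, 25 µg/mL alamethicin, 50 mM Tris-HCl, 10 mM MgCl2 and 1,000 ng/mL drug. A mix without UDPGA served as negative control. Samples were analysed twice: SRM monitoring of the m/z 613 glucuronide channel, then MRM quantitation of parent depletion against a curve in buffer with 0.25 mg/mL BSA. Parent expressed relative to time 0.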
# [2] = Plasma protein binding by rapid equilibrium dialysis; format: in vitro ADME, mouse; conditions: for fraction unbound at 4 h, 1000 ng/mL: mouse, plasma, pH 7.2, plasma protein binding
# Summary of the method: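 Rapid equilibrium dialysis with control mouse plasma spiked to 1,000 ng/mL from a DMSO stock (organic <0.1%). Four 200 µL replicates were dialysed against PBS (pH 7.2), shaken at 37 °C for 4 h. Both compartments were quantified by LC-MS/MS against a curve in 1:1 PBS:plasma, with samples diluted to match the matrix. Assay LLQ was 1 ng/mL.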
# mice [3] = test: Multiple dose; format: in vivo, mouse; conditions: IV daily for 5 days at 4, 2.7, 1.3 mg/kg, female mice
# Summary of the method: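 Female heterozygous Foxn1nu/Foxn1+ mice, 5 per group, fasted overnight before dosing. Test compound given IV by lateral tail vein daily for 5 days, in 10% Solutol HS15 in sterile water at 0.01 ml/g body weight; a vehicle group was included. Body weights tracked before, during and after dosing over a 14 day observation period, followed by necropsy for gross pathology.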
# [4] = tested on: pSTAT3 from IL-6 induction in a Cal33 cell line; conditions: read-out: IC50, inhibiting pSTAT3 from IL-6 induction; cited from earlier work
# mice [5] = test: Single dose IV toxicity study in mice; format: in vivo, mouse; conditions: single IV dose 4 mg/kg
# Summary of the method: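 Male and female heterozygous Foxn1nu/Foxn1+ mice, 5 per group, fasted overnight. Single 4 mg/kg IV tail-vein dose from a 0.4 mg/mL solution in 10% Solutol HS15 in sterile water (0.01 ml/g), alongside vehicle-treated mice. Body weights and clinical signs followed over 14 days, then necropsy for gross pathology. The dose tested was capped by maximum solubility.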
# [6] = Single dose pharmacokinetics in mice; format: in vivo, mouse; conditions: female, heterozygous Foxn1nu/Foxn1+, mouse; for Cmax: mice
# Summary of the method: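 Fasted female heterozygous Foxn1nu/Foxn1+ mice, 3 per time point (5–1440 min), received a single dose by one of three routes: 4.0 mg/kg in 10% Solutol HS IV via tail vein; the same formulation by oral gavage; or 30 mg/kg PO in 1% CMC suspension. Vehicle controls were taken at 5 and 1440 min. Sampling: cardiac-puncture EDTA plasma, tissues including brain, and metabolic-cage urine. Analysis by LC-MS/MS with a deuterated internal standard. Group means underwent non-compartmental analysis; […].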
# [7] = mouse plasma spiked at 1,000 ng/mL, RED, 37 °C, 4 hours, calculated using the LLQ value (1 ng/mL)
smiles,measurement,setting,value
"COc1ccc(C2=Nn3c(nnc3-c3cc(-c4ccc(Cl)cc4)n[nH]3)SC2C)cc1 (centres unmarked) [UPCDC-10205, 3-(3-(4-chlorophenyl)-1H-pyrazole-5-yl)-6-(4-methoxyphenyl)-7-methyl-7H-[1,2,4]triazolo[3,4-b][1,3,4]thiadiazine]",UPCDC-10205 remaining relative to time 0 after 60 min,[1],67%
same,concentration in the plasma portion of the RED device,"[2]; average of 4 replicates, 37 °C, 4 hours","1,091 ng/mL"
same,concentration in the saline buffer portion of the RED device,[2]; below the 1 ng/mL assay LLQ,0.2 ng/mL
same,plasma protein binding,[2]; [7],> 99.9%
same,"fraction unbound at 4 h, 1000 ng/mL","[2]; mouse plasma spiked at 1,000 ng/mL, RED, 37 °C, 4 hours, calculated using 0.2 ng/mL",~0.0002
same,"fraction unbound at 4 h, 1000 ng/mL",[2]; [7],< 0.0009
same,"body weights vs vehicle control group, multiple dose",mice [3],no statistical differences
same,"gross pathology upon necropsy, multiple dose",mice [3],no signs of gross pathology
same,"signs or symptoms of toxicity, multiple dose",mice [3]; 14 day observation,not toxic
same,IC50,[4],2200 nM
same,clinical appearance after single dose,"mice [5]; male and female mice, 14 day observation, 4 mg/kg",not toxic
same,gross pathology upon necropsy after single dose,mice [5]; necropsy after 14 day observation,no gross pathology was detected
same,body weight after single dose,mice [5]; within first 24 h after injection,no apparent weight loss
same,AUC(0-t),"[6]; brain, iv, 4 mg/kg",1730 ng·h/mL
same,Tmax,"[6]; brain, iv, 4 mg/kg",15 min
same,Cmax,"[6]; brain, iv, 4 mg/kg, IV 4 mg/kg in 10% Solutol HS, brain",1640 ng/mL
same,AUC(0-t),"[6]; brain, po, 4 mg/kg",30 ng·h/mL
same,Tmax,"[6]; brain, po, 4 mg/kg",60 min
same,Cmax,"[6]; brain, po, 4 mg/kg, PO 4 mg/kg in 10% Solutol HS, brain",15.4 ng/mL
same,AUC(0-t),"[6]; brain, po, 30 mg/kg",33.4 ng·h/mL
same,Tmax,"[6]; brain, po, 30 mg/kg",5 min
same,Cmax,"[6]; brain, po, 30 mg/kg, PO 30 mg/kg suspension in 1% CMC, brain",49 ng/mL
same,AUC(0-t),"[6]; kidney, iv, 4 mg/kg",3240 ng·h/mL
same,Tmax,"[6]; kidney, iv, 4 mg/kg",5 min
same,Cmax,"[6]; kidney, iv, 4 mg/kg, IV 4 mg/kg in 10% Solutol HS, kidney",4620 ng/mL
same,AUC(0-t),"[6]; kidney, po, 4 mg/kg",428 ng·h/mL
same,Tmax,"[6]; kidney, po, 4 mg/kg",30 min
same,Cmax,"[6]; kidney, po, 4 mg/kg, PO 4 mg/kg in 10% Solutol HS, kidney",308 ng/mL
same,AUC(0-t),"[6]; kidney, po, 30 mg/kg",272 ng·h/mL
same,Tmax,"[6]; kidney, po, 30 mg/kg",5 min
same,Cmax,"[6]; kidney, po, 30 mg/kg, PO 30 mg/kg suspension in 1% CMC, kidney",404 ng/mL
same,AUC(0-t),"[6]; liver, iv, 4 mg/kg",1470 ng·h/mL
same,Tmax,"[6]; liver, iv, 4 mg/kg",30 min
same,Cmax,"[6]; liver, iv, 4 mg/kg, IV 4 mg/kg in 10% Solutol HS, liver",2780 ng/mL
same,AUC(0-t),"[6]; liver, po, 4 mg/kg",300 ng·h/mL
same,Tmax,"[6]; liver, po, 4 mg/kg",5 min
same,Cmax,"[6]; liver, po, 4 mg/kg, PO 4 mg/kg in 10% Solutol HS, liver",220 ng/mL
same,AUC(0-t),"[6]; liver, po, 30 mg/kg",542 ng·h/mL
same,Tmax,"[6]; liver, po, 30 mg/kg",5 min
same,Cmax,"[6]; liver, po, 30 mg/kg, PO 30 mg/kg suspension in 1% CMC, liver",564 ng/mL
same,AUC(0-t),"[6]; lung, iv, 4 mg/kg",2680 ng·h/mL
same,Tmax,"[6]; lung, iv, 4 mg/kg",5 min
same,Cmax,"[6]; lung, iv, 4 mg/kg, IV 4 mg/kg in 10% Solutol HS, lung",4490 ng/mL
same,AUC(0-t),"[6]; lung, po, 4 mg/kg",630 ng·h/mL
same,Tmax,"[6]; lung, po, 4 mg/kg",4.98 min
same,Cmax,"[6]; lung, po, 4 mg/kg, PO 4 mg/kg in 10% Solutol HS, lung",414 ng/mL
same,AUC(0-t),"[6]; lung, po, 30 mg/kg",186 ng·h/mL
